Source: ChEMBL document CHEMBL2203123, “Synthesis and biological evaluation of some hydrazone derivatives as new anticandidal and anticancer agents” (Eur J Med Chem, 2012)
Values after ≈ are worked out from the molar mass of the structure shown.

Columns and labels:
[1] = test system: Salmonella typhimurium; assay: Genotoxicity against Salmonella typhimurium TA98 assessed as fold increase in revertants at 0.625 mg/ml after 90 mins by Ames MPF test in presence of S9 fraction relative to baseline; type: toxicity, organism-based; settings: salmonella enterica subsp. enterica serovar typhimurium, s9, 1.5 h
How it was run: (§1)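 Ames MPF fluctuation test, TA98 and TA100: overnight cultures reincubated 90 min, then exposed 90 min at 37 °C to compounds at 0.156-5 mg/mL (in DMSO) with or without 4.5% v/v S9; indicator medium added, 48 wells per sample scored yellow after 48 h, triplicate. Fold over baseline = mean positive wells / (mean of DMSO control + 1 SD).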

[2] = test system: Salmonella typhimurium; assay: Genotoxicity against Salmonella typhimurium TA98 assessed as fold increase in revertants at 1.25 mg/ml after 90 mins by Ames MPF test in presence of S9 fraction relative to baseline; type: toxicity, organism-based; settings: salmonella enterica subsp. enterica serovar typhimurium, s9, 1.5 h; how it was run: as §1
[3] = test system: Salmonella typhimurium; assay: Genotoxicity against Salmonella typhimurium TA98 assessed as fold increase in revertants at 2.5 mg/ml after 90 mins by Ames MPF test in presence of S9 fraction relative to baseline; type: toxicity, organism-based; settings: salmonella enterica subsp. enterica serovar typhimurium, s9, 1.5 h; how it was run: as §1
[4] = test system: Salmonella typhimurium; assay: Genotoxicity against Salmonella typhimurium TA98 assessed as fold increase in revertants at 5 mg/ml after 90 mins by Ames MPF test in presence of S9 fraction relative to baseline; type: toxicity, organism-based; settings: salmonella enterica subsp. enterica serovar typhimurium, s9, 1.5 h; how it was run: as §1
[5] = test system: Salmonella typhimurium; assay: Genotoxicity against Salmonella typhimurium TA98 assessed as fold increase in revertants at 0.156 mg/ml after 90 mins by Ames MPF test in absence of S9 fraction relative to baseline; type: toxicity, organism-based; settings: salmonella enterica subsp. enterica serovar typhimurium, 1.5 h; how it was run: as §1
[6] = test system: Salmonella typhimurium; assay: Genotoxicity against Salmonella typhimurium TA98 assessed as fold increase in revertants at 0.3125 mg/ml after 90 mins by Ames MPF test in absence of S9 fraction relative to baseline; type: toxicity, organism-based; settings: salmonella enterica subsp. enterica serovar typhimurium, 1.5 h; how it was run: as §1
[7] = test system: Salmonella typhimurium; assay: Genotoxicity against Salmonella typhimurium TA98 assessed as fold increase in revertants at 2.5 mg/ml after 90 mins by Ames MPF test in absence of S9 fraction relative to baseline; type: toxicity, organism-based; settings: salmonella enterica subsp. enterica serovar typhimurium, 1.5 h; how it was run: as §1
[8] = test system: Salmonella typhimurium; assay: Genotoxicity against Salmonella typhimurium TA98 assessed as fold increase in revertants at 5 mg/ml after 90 mins by Ames MPF test in absence of S9 fraction relative to baseline; type: toxicity, organism-based; settings: salmonella enterica subsp. enterica serovar typhimurium, 1.5 h; how it was run: as §1
[9] = test system: Salmonella typhimurium; assay: Genotoxicity against Salmonella typhimurium TA100 assessed as fold increase in revertants at 0.625 mg/ml after 90 mins by Ames MPF test in presence of S9 fraction relative to baseline; type: toxicity, organism-based; settings: salmonella enterica subsp. enterica serovar typhimurium, s9, 1.5 h; how it was run: as §1
[10] = test system: Salmonella typhimurium; assay: Genotoxicity against Salmonella typhimurium TA100 assessed as fold increase in revertants at 2.5 mg/ml after 90 mins by Ames MPF test in presence of S9 fraction relative to baseline; type: toxicity, organism-based; settings: salmonella enterica subsp. enterica serovar typhimurium, s9, 1.5 h; how it was run: as §1
[11] = test system: Salmonella typhimurium; assay: Genotoxicity against Salmonella typhimurium TA100 assessed as fold increase in revertants at 5 mg/ml after 90 mins by Ames MPF test in presence of S9 fraction relative to baseline; type: toxicity, organism-based; settings: salmonella enterica subsp. enterica serovar typhimurium, s9, 1.5 h; how it was run: as §1
[12] = test system: Salmonella typhimurium; assay: Genotoxicity against Salmonella typhimurium TA100 assessed as fold increase in revertants at 0.156 mg/ml after 90 mins by Ames MPF test in absence of S9 fraction relative to baseline; type: toxicity, organism-based; settings: salmonella enterica subsp. enterica serovar typhimurium, 1.5 h; how it was run: as §1
[13] = test system: Salmonella typhimurium; assay: Genotoxicity against Salmonella typhimurium TA100 assessed as fold increase in revertants at 0.625 mg/ml after 90 mins by Ames MPF test in absence of S9 fraction relative to baseline; type: toxicity, organism-based; settings: salmonella enterica subsp. enterica serovar typhimurium, 1.5 h; how it was run: as §1
[14] = test system: Salmonella typhimurium; assay: Genotoxicity against Salmonella typhimurium TA100 assessed as fold increase in revertants at 1.25 mg/ml after 90 mins by Ames MPF test in absence of S9 fraction relative to baseline; type: toxicity, organism-based; settings: salmonella enterica subsp. enterica serovar typhimurium, 1.5 h; how it was run: as §1
[15] = test system: Salmonella typhimurium; assay: Genotoxicity against Salmonella typhimurium TA100 assessed as fold increase in revertants at 5 mg/ml after 90 mins by Ames MPF test in absence of S9 fraction relative to baseline; type: toxicity, organism-based; settings: salmonella enterica subsp. enterica serovar typhimurium, 1.5 h; how it was run: as §1
[16] = test system: Nakaseomyces glabratus; assay: Antifungal activity against Candida glabrata Osmangazi University clinical isolate after 24 hrs by microdilution susceptibility assay; type: functional
How it was run: (§2)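 Broth microdilution in Mueller Hinton Broth, compounds from DMSO stocks diluted serially; inocula standardized to 10^6 CFU/mL (McFarland 0.5) from overnight MHB cultures. Plates held 37 °C for 24 h; MIC taken as first well without turbidity, aided by 1% tetrazolium violet added for 3 h at 37 °C. Ketoconazole reference.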

[17] = test system: Cyberlindnera jadinii; assay: Antifungal activity against Candida utilis NRRL Y-900 after 24 hrs by microdilution susceptibility assay; type: functional; settings: Williopsis jadinii, NRRL Y-900, 24 h; how it was run: as §2
[18] = test system: Salmonella typhimurium; assay: Genotoxicity against Salmonella typhimurium TA1535/pSK1002 assessed as growth factor ratio at 5 mg/ml by umuC assay in presence of S9 fraction; type: toxicity, organism-based; settings: salmonella enterica subsp. enterica serovar typhimurium
How it was run: (§3)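 umuC Easy CS: TA1535/pSK1002 grown overnight in ampicillin TG medium at 37 °C, then exposed 2 h at 37 °C to compounds at 5, 2.5, 1.25, 0.63 mg/mL with or without S9. Diluted into fresh medium for 2 h growth (OD600), then β-galactosidase with ONPG 30 min at 28 °C, OD420. Positive controls 2-aminoanthracene (+S9), […] (−S9).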

[19] = test system: Salmonella typhimurium; assay: Genotoxicity against Salmonella typhimurium TA1535/pSK1002 assessed as growth factor ratio at 0.63 mg/ml by umuC assay in presence of S9 fraction; type: toxicity, organism-based; settings: salmonella enterica subsp. enterica serovar typhimurium; how it was run: as §3
[20] = test system: Salmonella typhimurium; assay: Genotoxicity against Salmonella typhimurium TA1535/pSK1002 assessed as growth factor ratio at 5 mg/ml by umuC assay in absence of S9 fraction; type: toxicity, organism-based; settings: salmonella enterica subsp. enterica serovar typhimurium; how it was run: as §3
[21] = test system: Salmonella typhimurium; assay: Genotoxicity against Salmonella typhimurium TA1535/pSK1002 assessed as growth factor ratio at 2.5 mg/ml by umuC assay in absence of S9 fraction; type: toxicity, organism-based; settings: salmonella enterica subsp. enterica serovar typhimurium; how it was run: as §3
[22] = test system: Salmonella typhimurium; assay: Genotoxicity against Salmonella typhimurium TA1535/pSK1002 assessed as growth factor ratio at 0.63 mg/ml by umuC assay in absence of S9 fraction; type: toxicity, organism-based; settings: salmonella enterica subsp. enterica serovar typhimurium; how it was run: as §3
[23] = Genotoxicity against Salmonella typhimurium TA1535/pSK1002 assessed as induction ratio at 5 mg/ml by umuC assay in presence of S9 fraction; type: toxicity, organism-based; settings: salmonella enterica subsp. enterica serovar typhimurium, Salmonella typhimurium TA1535/pSK1002 with S9 fraction; how it was run: as §3
[24] = test system: Salmonella typhimurium; assay: Genotoxicity against Salmonella typhimurium TA1535/pSK1002 assessed as induction ratio at 2.5 mg/ml by umuC assay in presence of S9 fraction; type: toxicity, organism-based; settings: salmonella enterica subsp. enterica serovar typhimurium; how it was run: as §3
[25] = Genotoxicity against Salmonella typhimurium TA1535/pSK1002 assessed as induction ratio at 1.25 mg/ml by umuC assay in presence of S9 fraction; type: toxicity, organism-based; settings: salmonella enterica subsp. enterica serovar typhimurium, Salmonella typhimurium TA1535/pSK1002 with S9 fraction; how it was run: as §3
[26] = Genotoxicity against Salmonella typhimurium TA1535/pSK1002 assessed as induction ratio at 0.63 mg/ml by umuC assay in presence of S9 fraction; type: toxicity, organism-based; settings: salmonella enterica subsp. enterica serovar typhimurium, Salmonella typhimurium TA1535/pSK1002 with S9 fraction; how it was run: as §3
[27] = Genotoxicity against Salmonella typhimurium TA1535/pSK1002 assessed as induction ratio at 5 mg/ml by umuC assay in absence of S9 fraction; type: toxicity, organism-based; settings: salmonella enterica subsp. enterica serovar typhimurium, Salmonella typhimurium TA1535/pSK1002 without S9 fraction; how it was run: as §3
[28] = Genotoxicity against Salmonella typhimurium TA1535/pSK1002 assessed as induction ratio at 2.5 mg/ml by umuC assay in absence of S9 fraction; type: toxicity, organism-based; settings: salmonella enterica subsp. enterica serovar typhimurium, Salmonella typhimurium TA1535/pSK1002 without S9 fraction; how it was run: as §3
[29] = test system: Salmonella typhimurium; assay: Genotoxicity against Salmonella typhimurium TA1535/pSK1002 assessed as induction ratio at 0.63 mg/ml by umuC assay in absence of S9 fraction; type: toxicity, organism-based; settings: salmonella enterica subsp. enterica serovar typhimurium; how it was run: as §3

Row | Compound | fold change (FC) [1] | fold change (FC) [2] | fold change (FC) [3] | fold change (FC) [4] | fold change (FC) [5] | fold change (FC) [6] | fold change (FC) [7] | fold change (FC) [8] | fold change (FC) [9] | fold change (FC) [10] | fold change (FC) [11] | fold change (FC) [12] | fold change (FC) [13] | fold change (FC) [14] | fold change (FC) [15] | MIC [16] [µg/mL] | MIC [17] [µg/mL] | Ratio [18] | Ratio [19] | Ratio [20] | also measured
1 | COc1ccc(/C=N/NC(=O)CSc2nnnn2C)cc1 | 0.32 | 0.53 | 0.53 | 0.84 | 0.16 | 0.16 | 0.33 | 0.33 | 0.89 | 0.62 | 0.5 | 0.7 | 0.3 | 0.2 | 0.5 | 500 (≈ 1630 µM) | 250 (≈ 816 µM) | 2.261 | 1.117 | 1.99 | Ratio [21]: 1.166; Ratio [22]: 1.028; fold induction at 5 mg/ml [23]: 0.568; Ratio [24]: 0.681; fold induction at 1.25 mg/ml [25]: 0.769; fold induction at 0.63 mg/ml [26]: 0.814; fold induction at 5 mg/ml [27]: 0.763; fold induction at 2.5 mg/ml [28]: 1.04; Ratio [29]: 1.357
2 | Cn1nnnc1SCC(=O)N/N=C/c1ccccc1[N+](=O)[O-] | 1.78 | 2 | 2.22 | 1.11 | 1.63 | 1.63 | 1.96 | 1.14 | 1.28 | 2.2 | 1.7 | 1.67 | 0.83 | 1.33 | 1.33 | 500 (≈ 1560 µM) | 250 (≈ 778 µM) | 0.913 | 0.969 | 1.281 | Ratio [21]: 1.03; Ratio [22]: 1.068; fold induction at 5 mg/ml [23]: 1.19; Ratio [24]: 1.014; fold induction at 1.25 mg/ml [25]: 1.18; fold induction at 0.63 mg/ml [26]: 1.23; fold induction at 5 mg/ml [27]: 1.43; fold induction at 2.5 mg/ml [28]: 1.63; Ratio [29]: 1.509
3 | Cn1nnnc1SCC(=O)N/N=C/c1ccccc1F | 1 | 1.28 | 1.57 | 1.14 | 0.64 | 1.59 | 0.95 | 1.59 | 0.66 | 0.95 | 0.58 | 0.23 | 0.23 | 0.29 | 0.17 | 250 (≈ 849 µM) | 125 (≈ 425 µM) | 2.579 | 0.935 | 3.877 | Ratio [21]: 1.559; Ratio [22]: 1.045; fold induction at 5 mg/ml [23]: 0.284; Ratio [24]: 0.352; fold induction at 1.25 mg/ml [25]: 0.548; fold induction at 0.63 mg/ml [26]: 0.936; fold induction at 5 mg/ml [27]: 0.321; fold induction at 2.5 mg/ml [28]: 0.779; Ratio [29]: 1.312
